{"source": "ChEMBL document CHEMBL4364287", "about": "“Enhanced Inhibition of Influenza A Virus Adhesion by Di- and Trivalent Hemagglutinin Inhibitors” (J Med Chem, 2019)", "key": {"Influenza A virus [1]": {"test_system": "Influenza A virus", "experiment": "Antiviral activity against Influenza A virus WU95 expressing Influenza A virus (A/Netherlands/178/1995(H3N2)) H3 hemagglutinin infected in MDCK2 cells assessed as reduction in virus-induced cytopathogenicity preincubated with virus for 4 hrs followed by cell infection and measured after 3 days by DAPI staining-based assay", "type": "functional, organism-based", "how_it_was_run": "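WU95 virus was preincubated 4 h at room temperature in Opti-mem with varying compound concentrations. It was then inoculated onto confluent MDCK-II cells at MOI 0.005 and held 3 days with 1 µg/ml TPCK-trypsin to allow multiple rounds of infection. Cells were fixed and DAPI-stained, and monolayers inspected visually; absence of stained cells was taken as cell killing.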"}, "[2]": {"experiment": "Inhibition of sensor loaded biotinylated-LAMP1 binding to Influenza A virus (A/Netherlands/178/1995(H3N2)) H3 hemagglutinin expressed in Influenza virus WU95 in presence of NA inhibitor oseltamivir carboxylate by biolayer interferometric analysis", "how_it_was_run": "(§1)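 OctetRed BLI: streptavidin sensors were saturated with biotinylated LAMP1 in PBS pH 7.4. They were dipped into WU95 (8 HAU, 2.5 × 10^8 particles per well) preincubated 4 h at room temperature with compound and 10 µM (end concentration) oseltamivir carboxylate. Initial binding rate was compared with a no-compound control.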"}, "[3]": {"test_system": "Influenza A virus (A/Netherlands/178/1995(H3N2))", "experiment": "Potency index, ratio of compound 7 IC50 to test compound IC50 for inhibition of sensor loaded biotinylated-LAMP1 binding to Influenza A virus (A/Netherlands/178/1995(H3N2)) H3 hemagglutinin expressed in Influenza virus WU95"}, "[4]": {"test_system": "Influenza A virus (A/duck/Hunan/795/2002(H5N1))", "experiment": "Inhibition of sensor loaded biotinylated-LAMP1 binding to Influenza A virus (A/duck/Hunan/795/2002 (H5N1)) […] expressed in Influenza virus H5N1 by biolayer interferometric analysis relative to control"}, "[5]": {"experiment": "Inhibition of sensor loaded biotinylated-LAMP1 binding to Influenza A virus (A/Netherlands/602/2009(H1N1)) […] by biolayer interferometric analysis"}, "[6]": {"test_system": "Influenza A virus (A/Netherlands/178/1995(H3N2))", "experiment": "Inhibition of sensor loaded biotinylated-LAMP1 binding to Influenza A virus (A/Netherlands/178/1995(H3N2)) H3 hemagglutinin expressed in Influenza virus WU95 at 3 uM in presence of NA inhibitor oseltamivir carboxylate by biolayer interferometric analysis", "how_it_was_run": "as §1"}, "[7]": {"test_system": "Influenza A virus (A/Bilthoven/1761/1976(H3N2))", "experiment": "Inhibition of sensor loaded biotinylated-LAMP1 binding to Influenza A virus (A/Bilthoven/1761/1976(H3N2)) H3 hemagglutinin expressed in Influenza virus VI75 at 3 uM by biolayer interferometric analysis", "how_it_was_run": "(§2)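 BLI with streptavidin sensors loaded to saturation with biotinylated LAMP1 (PBS, pH 7.4). VI75 virus was preincubated 4 h at room temperature with 3 µM compound, without or with 10 µM oseltamivir carboxylate. Initial virus binding rate was compared with a compound-free control.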"}, "[8]": {"test_system": "Influenza A virus (A/Bilthoven/1761/1976(H3N2))", "experiment": "Inhibition of sensor loaded biotinylated-LAMP1 binding to Influenza A virus (A/Bilthoven/1761/1976(H3N2)) H3 hemagglutinin expressed in Influenza virus VI75 at 3 uM in presence of NA inhibitor oseltamivir carboxylate by biolayer interferometric analysis", "how_it_was_run": "as §2"}, "[9]": {"experiment": "Inhibition of Influenza A virus (A/Netherlands/178/1995(H3N2)) H3 hemagglutinin expressed in Influenza virus WU95 assessed as reduction in human erythrocytes hemagglutination preincubated for 4 hrs followed by erythrocytes addition and measured after 2 hrs", "type": "cell-based", "how_it_was_run": "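Four hemagglutination units of virus were preincubated 4 h at room temperature with limiting compound dilutions in the presence of oseltamivir carboxylate. Then 0.5% (v/v) erythrocytes were added for 2 h at 4 °C. The lowest inhibiting concentration was recorded; two experiments were run in duplicate and means are reported.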"}, "[10]": {"test_system": "Influenza A virus (A/Netherlands/178/1995(H3N2))", "experiment": "Potency index, ratio of compound 8 IC50 to test compound IC50 for Inhibition of Influenza A virus (A/Netherlands/178/1995(H3N2)) H3 hemagglutinin expressed in Influenza virus WU95 assessed as reduction in human erythrocytes hemagglutination", "type": "cell-based"}, "Influenza A virus [11]": {"test_system": "Influenza A virus", "experiment": "Antiviral activity against Influenza A virus WU95 expressing Influenza A virus (A/Netherlands/178/1995(H3N2)) H3 hemagglutinin infected in MDCK2 cells preincubated with virus for 4 hrs followed by cell infection and measured at 7 hrs post-infection by DAPI staining-based assay", "type": "functional, organism-based", "how_it_was_run": "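Single-cycle infection: WU95 in Opti-mem was preincubated 4 h at room temperature with varying compound concentrations. Confluent MDCK-II cells were inoculated in triplicate at MOI 0.005 and fixed at 7 h post-infection in methanol (−20 °C, 5 min). Cells were immunostained for nucleoprotein (HB65, Alexa 488 secondary), counterstained with DAPI, and infected cells per well were counted.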"}, "MDCK-II": {"test_system": "MDCK-II", "experiment": "Cytotoxicity against MDCK2 cells assessed as reduction in cell viability measured after 24 hrs by WST1 assay", "type": "cell-based, Canis lupus familiaris", "conditions": "dog", "how_it_was_run": "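MDCK-II cells were incubated 24 h in Opti-mem with compounds at different concentrations. Cell number and viability were then read by WST-1 assay.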"}}, "note": "Activity calls are given as the source filed them. The rule behind the calls is not given here.", "data": [{"smiles": "CC(=O)N[C@H]1[C@H](O[C@H]2[C@@H](O)[C@@H](CO)O[C@@H](O[C@H]3[C@H](O)[C@@H](O)[C@H](n4cc(-c5ccc(-c6cn(CCCC(=O)Nc7cccc(-c8cc(-c9cccc(NC(=O)CCCn%10cc(-c%11ccc(-c%12cn([C@@H]%13O[C@H](CO)[C@@H](O[C@@H]%14O[C@H](CO)[C@H](O)[C@H](O[C@@H]%15O[C@H](CO)[C@@H](O[C@@H]%16O[C@H](CO[C@]%17(C(=O)O)C[C@H](O)[C@@H](NC(C)=O)[C@H]([C@H](O)[C@H](O)CO)O%17)[C@H](O)[C@H](O)[C@H]%16O)[C@H](O)[C@H]%15NC(C)=O)[C@H]%14O)[C@H](O)[C@H]%13O)nn%12)cc%11)nn%10)c9)cc(-c9cccc(NC(=O)CCCn%10cc(-c%11ccc(-c%12cn([C@@H]%13O[C@H](CO)[C@@H](O[C@@H]%14O[C@H](CO)[C@H](O)[C@H](O[C@@H]%15O[C@H](CO)[C@@H](O[C@@H]%16O[C@H](CO[C@]%17(C(=O)O)C[C@H](O)[C@@H](NC(C)=O)[C@H]([C@H](O)[C@H](O)CO)O%17)[C@H](O)[C@H](O)[C@H]%16O)[C@H](O)[C@H]%15NC(C)=O)[C@H]%14O)[C@H](O)[C@H]%13O)nn%12)cc%11)nn%10)c9)c8)c7)nn6)cc5)nn4)O[C@@H]3CO)[C@@H]2O)O[C@H](CO)[C@@H](O[C@@H]2O[C@H](CO[C@]3(C(=O)O)C[C@H](O)[C@@H](NC(C)=O)[C@H]([C@H](O)[C@H](O)CO)O3)[C@H](O)[C@H](O)[C@H]2O)[C@@H]1O", "values": [{"measurement": "Activity", "setting": "Influenza A virus [1]", "result": "Active"}, {"measurement": "IC50", "setting": "[2]", "result": 710, "unit": "nM"}, {"measurement": "Ratio IC50", "setting": "[3]", "result": 428}, {"measurement": "Imax", "setting": "[4]", "result": 50, "unit": "%"}, {"measurement": "IC50", "setting": "[5]", "result": 2700, "unit": "nM"}, {"measurement": "inhibition", "setting": "[6]", "result": "Active"}, {"measurement": "inhibition", "setting": "[7]", "result": "Active"}, {"measurement": "inhibition", "setting": "[8]", "result": "Active"}, {"measurement": "Ki", "setting": "[9]", "result": 9.4, "unit": "µM"}, {"measurement": "Ratio IC50", "setting": "[10]", "result": 38}, {"measurement": "IC50", "setting": "Influenza A virus [11]", "result": 4.4, "unit": "µM"}, {"measurement": "Activity", "setting": "MDCK-II", "result": "Non-Toxic"}]}]}
